Values belong to the compound of their own block, whether it stands above or below them. Calls of active or inactive are those of the source. The rule behind the calls is not given here.
What was measured:
[1] = target: T1, Retinoblastoma-associated protein (Homo sapiens) (UniProt P06400); assay: Inhibition of RB protein in human MCF7 cells assessed as reduction in EGF-induced Rb phosphorylation at Ser780 residue by NanoBiT cell-based immunoassay
T1 sequence (whole entry): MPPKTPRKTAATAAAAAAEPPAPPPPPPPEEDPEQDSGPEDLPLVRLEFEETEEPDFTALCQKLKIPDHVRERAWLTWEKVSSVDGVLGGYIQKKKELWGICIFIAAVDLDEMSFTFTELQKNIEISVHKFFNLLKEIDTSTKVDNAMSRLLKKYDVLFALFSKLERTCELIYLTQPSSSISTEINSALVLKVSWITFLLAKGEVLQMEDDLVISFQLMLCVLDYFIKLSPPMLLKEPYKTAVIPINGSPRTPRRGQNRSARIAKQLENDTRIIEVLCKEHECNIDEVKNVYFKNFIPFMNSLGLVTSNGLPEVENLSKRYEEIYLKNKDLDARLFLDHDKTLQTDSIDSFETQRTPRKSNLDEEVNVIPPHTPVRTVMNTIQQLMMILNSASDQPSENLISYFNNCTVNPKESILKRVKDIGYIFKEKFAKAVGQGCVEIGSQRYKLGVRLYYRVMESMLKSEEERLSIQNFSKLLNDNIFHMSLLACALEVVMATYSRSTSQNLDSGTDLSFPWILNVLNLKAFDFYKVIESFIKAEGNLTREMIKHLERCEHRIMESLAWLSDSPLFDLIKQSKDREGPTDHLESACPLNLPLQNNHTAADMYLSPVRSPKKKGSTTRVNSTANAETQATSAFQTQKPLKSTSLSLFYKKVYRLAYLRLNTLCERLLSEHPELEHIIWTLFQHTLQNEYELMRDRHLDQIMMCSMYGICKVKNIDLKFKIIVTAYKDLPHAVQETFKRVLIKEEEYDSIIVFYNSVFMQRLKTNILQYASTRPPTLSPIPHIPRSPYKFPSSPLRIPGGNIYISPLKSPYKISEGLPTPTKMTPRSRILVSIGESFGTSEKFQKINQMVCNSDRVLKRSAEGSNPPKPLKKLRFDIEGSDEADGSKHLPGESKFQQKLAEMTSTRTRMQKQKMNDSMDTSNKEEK

[2] = target: T1, Retinoblastoma-associated protein (Homo sapiens); assay: Inhibition of RB protein in human MCF7 cells assessed as reduction in 17beta-estradiol-induced Rb phosphorylation at Ser780 residue by NanoBiT cell-based immunoassay
[3] = target: T1, Retinoblastoma-associated protein (Homo sapiens); assay: Inhibition of RB protein in human MCF7 cells assessed as reduction in EGF-induced Rb phosphorylation at Ser807/811 residue by NanoBiT cell-based immunoassay
[4] = target: T1, Retinoblastoma-associated protein (Homo sapiens); assay: Inhibition of RB protein in human MCF7 cells assessed as reduction in 17beta-estradiol-induced Rb phosphorylation at Ser807/811 residue by NanoBiT cell-based immunoassay
[5] = target: Eukaryotic translation initiation factor 4E-binding protein 1 (Homo sapiens) (UniProt Q13541); assay: Inhibition of 4E-BP1 in HEK293 cells assessed as reduction in insulin-induced 4E-BP1 phosphorylation at Ser65 residue by NanoBiT cell-based immunoassay
Chain of Eukaryotic translation initiation factor 4E-binding protein 1 (Homo sapiens) (Q13541 whole entry): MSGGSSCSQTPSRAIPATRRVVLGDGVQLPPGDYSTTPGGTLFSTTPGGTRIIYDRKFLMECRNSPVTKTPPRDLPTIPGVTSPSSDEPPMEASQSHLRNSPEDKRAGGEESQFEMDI

[6] = target: Small ribosomal subunit protein eS6 (Homo sapiens) (UniProt P62753); assay: Inhibition of S6 ribosomal protein in HEK293 cells assessed as reduction in serum-induced S6 phosphorylation at Ser240/244 residue by NanoBiT cell-based immunoassay
[7] = target: Small ribosomal subunit protein eS6 (Homo sapiens) (UniProt P62753); assay: Inhibition of S6 ribosomal protein in HEK293 cells assessed as reduction in insulin-induced S6 phosphorylation at Ser235/236 residue by NanoBiT cell-based immunoassay
[8] = target: Small ribosomal subunit protein eS6 (Homo sapiens) (UniProt P62753); assay: Inhibition of S6 ribosomal protein in HEK293 cells assessed as reduction in serum-induced S6 phosphorylation at Ser235/236 residue by NanoBiT cell-based immunoassay
[9] = target: Small ribosomal subunit protein eS6 (Homo sapiens) (UniProt P62753); assay: Inhibition of S6 ribosomal protein in HEK293 cells assessed as reduction in insulin-induced S6 phosphorylation at Ser240/244 residue by NanoBiT cell-based immunoassay
[10] = target: Eukaryotic translation initiation factor 4E-binding protein 1 (Homo sapiens) (UniProt Q13541); assay: Inhibition of 4E-BP1 in human MCF7 cells assessed as reduction in insulin-induced 4E-BP1 phosphorylation at Ser65 residue by NanoBiT cell-based immunoassay
[11] = Effect on total IkappaBalpha level in human MCF7 cells measured after 4 hrs by NanoBiT cell-based immunoassay; format: toxicity; conditions: mcf7, 4 h
Method in brief: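 MCF-7 cells (50,000/well) held overnight at 37 °C, 5% CO2 without serum, then given a compound titration for 4 h. Lysed 20 min in buffer with 0.1% digitonin and protease/phosphatase inhibitors; mouse and rabbit anti-IκBα primaries plus NanoBiT-labelled anti-mouse/anti-rabbit secondaries added, 90 min at 23 °C; Nano-Glo substrate; luminescence read. Means ± S.E.M., n = 3 technical replicates.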

[12] = target: T2, Catenin beta-1 (Homo sapiens) (UniProt P35222); assay: Induction of beta-catenin degradation in Wnt3a-stimulated HEK293 cells by NanoBiT cell-based immunoassay
T2 sequence (whole entry): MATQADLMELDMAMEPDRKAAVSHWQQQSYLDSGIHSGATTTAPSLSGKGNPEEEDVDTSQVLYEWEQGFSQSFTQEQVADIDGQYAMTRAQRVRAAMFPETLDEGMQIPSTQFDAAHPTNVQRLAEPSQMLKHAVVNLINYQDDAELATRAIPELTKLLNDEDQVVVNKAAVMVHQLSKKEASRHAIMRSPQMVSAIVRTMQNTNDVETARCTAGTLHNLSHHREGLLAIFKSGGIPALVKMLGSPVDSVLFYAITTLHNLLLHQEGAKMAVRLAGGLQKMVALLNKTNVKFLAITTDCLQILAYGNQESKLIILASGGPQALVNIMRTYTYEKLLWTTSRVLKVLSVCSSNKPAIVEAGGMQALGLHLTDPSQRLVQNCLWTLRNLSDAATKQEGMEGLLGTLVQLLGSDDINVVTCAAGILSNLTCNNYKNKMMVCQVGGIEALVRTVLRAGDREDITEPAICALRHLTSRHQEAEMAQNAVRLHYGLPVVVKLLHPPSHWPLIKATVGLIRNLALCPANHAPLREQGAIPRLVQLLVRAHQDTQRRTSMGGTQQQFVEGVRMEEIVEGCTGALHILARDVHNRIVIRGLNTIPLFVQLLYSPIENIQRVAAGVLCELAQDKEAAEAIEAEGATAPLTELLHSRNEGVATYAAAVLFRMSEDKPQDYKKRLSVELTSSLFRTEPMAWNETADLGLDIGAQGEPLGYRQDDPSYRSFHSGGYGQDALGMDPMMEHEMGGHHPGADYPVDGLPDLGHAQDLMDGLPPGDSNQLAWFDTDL

inhibition [1]: Active
inhibition [2]: Active
inhibition [3]: Active
inhibition [4]: Active
Compound: CC(=O)c1c(C)c2cnc(Nc3ccc(N4CCNCC4)cn3)nc2n(C2CCCC2)c1=O

inhibition [5]: Active
inhibition [6]: Active
inhibition [7]: Active
inhibition [8]: Active
inhibition [9]: Active
inhibition [10]: Active
Compound: CO[C@H]1C[C@@H]2CC[C@@H](C)[C@@](O)(O2)C(=O)C(=O)N2CCCC[C@H]2C(=O)O[C@H]([C@H](C)C[C@@H]2CC[C@@H](O)[C@H](OC)C2)CC(=O)[C@H](C)/C=C(\C)[C@@H](O)[C@@H](OC)C(=O)[C@H](C)C[C@H](C)/C=C/C=C/C=C/1C

Compound: C[C@]12CC[C@@H]3c4ccc(O)cc4C[C@@H](CCCCCCCCC[S+]([O-])CCCC(F)(F)C(F)(F)F)[C@H]3[C@@H]1CC[C@@H]2O (some centres not stated) [FULVESTRANT]
Activity [11]: Non-Toxic

Activity [12]: Active
Compound: O=C1Nc2ccccc2C12OCC1(CO2)COC2(OC1)C(=O)Nc1ccccc12 (configuration not stated)
